Laboratory results taken from ChEMBL document CHEMBL1123665, “Substituted (aryloxy)alkanoic acids as antagonists of slow-reacting substance of anaphylaxis” (J Med Chem, 1987).
Active and inactive are the calls of the source. The calls are words filed in the database; no cut-off is given here.

How the values were obtained:
[1] = target: Cysteinyl leukotriene receptor (Cavia porcellus); assay: In vitro inhibition of SRS-A-induced contractions in guinea pig ileum
Cavia porcellus [2] = assay: In vivo inhibition of leukotriene-induced bronchoconstriction in guinea pigs, was determined, by administering compound by aerosol route, after 30 min; format: functional, organism-based
Summary of the method: (§1)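 Duration of aerosol protection was measured in anesthetized, propranolol-pretreated male guinea pigs. Each inhaled a 1% neutralized aqueous drug solution by ultrasonic nebulizer for 5 min. LTE i.v. challenge followed after 30 s or 5, 10, 30, 60 or 90 min. Tracheal pressure change gave % inhibition (3 control, 5 treated). Duration is the time at which inhibition fell to 40%.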

Cavia porcellus [3] = assay: In vivo inhibition of leukotriene-induced bronchoconstriction in guinea pigs following 10 mg/kg i.v. administration.; format: functional; conditions: route intravenous
Summary of the method: (§2)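 Male Hartley guinea pigs (400–600 g) were anesthetized with urethane 2 g/kg i.p. and given propranolol 0.1 mg/kg i.v. 5 min before challenge. After succinylcholine 1.2 mg/kg i.v., animals were ventilated at 40 breaths/min with 4.0 cm3 stroke volume. Drug (10 mg/kg) or vehicle went via jugular cannula 30 s before LTE 25 μg/kg i.v. Tracheal pressure change gave % inhibition (3 control, 5 treated).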

Cavia porcellus [4] = assay: In vivo inhibition of leukotriene-induced bronchoconstriction in guinea pigs, was determined, by administering 10 mg/kg of compound intravenously.; format: functional; conditions: route intravenous
Summary of the method: as §2

Cavia porcellus [5] = assay: In vivo inhibition of leukotriene-induced bronchoconstriction in guinea pigs, was determined, by administering compound by aerosol route; format: functional, organism-based
Summary of the method: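 Urethane-anesthetized male guinea pigs were given propranolol 0.1 mg/kg i.v. 5 min before aerosol. Spontaneously breathing animals inhaled an NaOH-neutralized aqueous drug solution (varied % w/v) or distilled water for 5 min from an ultrasonic nebulizer, then were challenged with i.v. LTE. Tracheal pressure change was compared across 3 control and 5 treated animals. IC50 came from log concentration–response regression over ≥3 concentrations in the 10–90% range.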

Cavia porcellus [6] = assay: In vivo inhibition of leukotriene-induced bronchoconstriction in guinea pigs, was determined, by administering compound by aerosol route, after 15 min; format: functional, organism-based
Summary of the method: as §1

Cavia porcellus [7] = species: Cavia porcellus; assay: Inhibitory potency against leukotriene C4 (LTC) induced bronchoconstriction in guinea pigs.; format: functional, organism-based
Summary of the method: (§3)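 Anesthetized male guinea pigs were pretreated with propranolol 0.1 mg/kg i.v. and monitored by tracheal pressure. Maximally constrictory i.v. challenges were LTC 50 μg/kg, LTD 50 μg/kg, LTE 25 μg/kg, PAF 10 μg/kg and histamine 50 μg/kg. Dosing, group sizes and % inhibition calculation were otherwise as for the LTE protocol.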

Cavia porcellus [8] = species: Cavia porcellus; assay: Inhibitory potency against histamine induced bronchoconstriction in guinea pigs.; format: functional, organism-based
Summary of the method: as §3

Cavia porcellus [9] = species: Cavia porcellus; assay: Inhibitory potency against leukotriene D4 (LTD) induced bronchoconstriction in guinea pigs.; format: functional, organism-based
Summary of the method: as §3

Cavia porcellus [10] = assay: In vivo inhibition of leukotriene-induced bronchoconstriction in guinea pigs, was determined, by administering compound by aerosol route, after 37 min; format: functional, organism-based
Summary of the method: as §1

Cavia porcellus [11] = species: Cavia porcellus; assay: Inhibitory potency against leukotriene E4 (LTE) induced bronchoconstriction in guinea pigs.; format: functional, organism-based
Summary of the method: as §3

Cavia porcellus [12] = species: Cavia porcellus; assay: Inhibitory potency against platelet activating factor (PAF) induced bronchoconstriction in guinea pigs.; format: functional, organism-based
Summary of the method: as §3

Cavia porcellus [13] = assay: In vivo inhibition of leukotriene-induced bronchoconstriction in guinea pigs, was determined, by administering compound by aerosol route, after 46 min; format: functional, organism-based
Summary of the method: as §1

Cavia porcellus [14] = assay: In vivo inhibition of leukotriene-induced bronchoconstriction in guinea pigs, was determined, by administering compound by aerosol route, after 9 min; format: functional, organism-based
Summary of the method: as §1

Cavia porcellus [15] = assay: In vivo inhibition of leukotriene-induced bronchoconstriction in guinea pigs, was determined, by administering compound by aerosol route, after 25 min; format: functional, organism-based
Summary of the method: as §1

Cavia porcellus [16] = species: Cavia porcellus; assay: Inhibitory potency against leukotriene D4 (LTD) induced bronchoconstriction in guinea pigs; format: functional, organism-based
Summary of the method: as §3

Cavia porcellus [17] = species: Cavia porcellus; assay: Inhibitory potency against leukotriene C4 (LTC) induced bronchoconstriction in guinea pigs; format: functional, organism-based
Summary of the method: as §3

Cavia porcellus [18] = species: Cavia porcellus; assay: In vitro inhibition of SRS-A-induced contractions in guinea pig ileum; format: functional
Cavia porcellus [19] = assay: In vivo inhibition of leukotriene-induced bronchoconstriction in guinea pigs, was determined, by administering compound by aerosol route, after 73 min; format: functional, organism-based
Summary of the method: as §1

Cavia porcellus [20] = assay: In vivo inhibition of leukotriene-induced bronchoconstriction in guinea pigs, was determined, by administering compound by aerosol route, after 14 min; format: functional, organism-based
Summary of the method: as §1

Cavia porcellus [21] = assay: In vivo inhibition of leukotriene-induced bronchoconstriction in guinea pigs, was determined, by administering compound by aerosol route, after 7 min; format: functional, organism-based
Summary of the method: as §1

Cavia porcellus [22] = assay: In vivo inhibition of leukotriene-induced bronchoconstriction in guinea pigs, was determined, by administering compound by aerosol route, after 49 min; format: functional, organism-based
Summary of the method: as §1

Cavia porcellus [23] = assay: In vivo inhibition of leukotriene-induced bronchoconstriction in guinea pigs, was determined, by administering 10 mg/kg of compound intravenously.;This compound caused bronchoconstriction; bc = Compound caused bronchoconstriction; format: functional, organism-based; design: dose 10 mg/kg
Summary of the method: as §2

Cavia porcellus [24] = assay: In vivo inhibition of leukotriene-induced bronchoconstriction in guinea pigs, was determined, by administering compound by aerosol route, after 42 min; format: functional, organism-based
Summary of the method: as §1

Cavia porcellus [25] = assay: In vivo inhibition of leukotriene-induced bronchoconstriction in guinea pigs, was determined, by administering compound by aerosol route, after 90 min; format: functional, organism-based
Summary of the method: as §1

Cavia porcellus [26] = assay: In vivo inhibition of leukotriene-induced bronchoconstriction in guinea pigs, was determined, by administering compound by aerosol route, after 55 min; format: functional, organism-based
Summary of the method: as §1

Cavia porcellus [27] = assay: In vivo inhibition of leukotriene-induced bronchoconstriction in guinea pigs, was determined, by administering compound by aerosol route, after 45 min; format: functional, organism-based
Summary of the method: as §1

Cavia porcellus [28] = assay: In vivo inhibition of leukotriene-induced bronchoconstriction in guinea pigs, was determined, by administering compound by aerosol route, after 22 min; format: functional, organism-based
Summary of the method: as §1

Cavia porcellus [29] = assay: In vivo inhibition of leukotriene-induced bronchoconstriction in guinea pigs, was determined, by administering compound by aerosol route, after 17 min; format: functional, organism-based
Summary of the method: as §1

Cavia porcellus [30] = assay: In vivo inhibition of leukotriene-induced bronchoconstriction in guinea pigs, was determined, by administering compound by aerosol route, after 77 min; format: functional, organism-based
Summary of the method: as §1

SMILES	IC50 [1] [nM]	IC50 (Cavia porcellus [8]) [% conc]	IC50 (Cavia porcellus [11]) [% conc]	IC50 (Cavia porcellus [12]) [% conc]	inhibition in vivo at 10 mg/kg (Cavia porcellus [3]) [%]	other results
CCCc1c(OCCCOc2ccc3ccc(OCCCC(=O)O)cc3c2)ccc(C(C)=O)c1O	5000	–	–	–	–	inhibition in vivo at 10 mg/kg (Cavia porcellus [4]): 75%; IC50 (Cavia porcellus [5]): 1 % conc
CCCc1c(OCCCOc2cccc(OCC(=O)O)c2)ccc(C(C)=O)c1O	500	–	–	–	64	IC50 (Cavia porcellus [6]): 0.07 % conc
CCCc1c(OCCCOc2ccc3ccc(OCCCC(=O)O)cc3c2C(C)=O)ccc(C(C)=O)c1O	80	–	–	–	93	IC50 (Cavia porcellus [14]): 0.61 % conc
CCCc1c(OCCCOc2ccc3ccc(OCC(=O)O)cc3c2C(C)=O)ccc(C(C)=O)c1O	200	> 1	0.02	> 1	90	IC50 (Cavia porcellus [7]): 0.22 % conc; IC50 (Cavia porcellus [9]): 0.32 % conc; IC50 (Cavia porcellus [15]): 0.02 % conc
CCCc1c(OCCCCCOc2ccc3ccc(OCC(=O)O)cc3c2C(C)=O)ccc(C(C)=O)c1O	200	–	–	–	60	IC50 (Cavia porcellus [21]): 0.14 % conc
CCCc1c(OCCCOc2ccc3ccc(OCC(=O)O)cc3c2)ccc(C(C)=O)c1O	300	–	–	–	–	IC50 (Cavia porcellus [22]): 0.46 % conc; inhibition (Cavia porcellus [23]): inactive
CCCc1c(OCCCOc2c(C(C)=O)ccc(OCC(=O)O)c2CCC)ccc(C(C)=O)c1O	2000	–	–	–	95	IC50 (Cavia porcellus [25]): 0.07 % conc
CCCc1c(OCCCCOCCCCOc2c(C(C)=O)ccc(OCC(=O)O)c2CCC)ccc(C(C)=O)c1O	500	–	–	–	54	IC50 (Cavia porcellus [27]): 0.1 % conc
CCCc1c(OCCOCCOCCOc2c(C(C)=O)ccc(OCCCC(=O)O)c2CCC)ccc(C(C)=O)c1O	–	–	–	–	57	IC50 (Cavia porcellus [5]): 1 % conc; IC50 (Cavia porcellus [18]): 500 nM
CCCc1c(OCC(O)COc2ccc3c(=O)cc(C(=O)O)oc3c2CCC)ccc(C(C)=O)c1O (configuration not stated) [FPL-55712]	–	> 1	0.79	> 1	98	IC50 (Cavia porcellus [30]): 0.79 % conc; IC50 (Cavia porcellus [7]): > 3 % conc; IC50 (Cavia porcellus [9]): 0.5 % conc
CCCc1c(OCCCCCOc2c(C(C)=O)ccc(OCC(=O)O)c2CCC)ccc(C(C)=O)c1O	100	> 1	0.02	1	73	IC50 (Cavia porcellus [7]): 0.11 % conc; IC50 (Cavia porcellus [9]): 0.13 % conc; IC50 (Cavia porcellus [26]): 0.02 % conc

Now from value to compound, other results behind:

IC50 [1] [nM]	IC50 (Cavia porcellus [8]) [% conc]	IC50 (Cavia porcellus [11]) [% conc]	IC50 (Cavia porcellus [12]) [% conc]	SMILES	inhibition in vivo at 10 mg/kg (Cavia porcellus [3]) [%]	other results
400	–	–	–	CCCc1c(OCCCOCCCOc2c(C(C)=O)ccc(OCC(=O)O)c2CCC)ccc(C(C)=O)c1O	91	IC50 (Cavia porcellus [2]): 0.1 % conc
200	> 1	0.01	1	CCCc1c(OCCCOCCCOc2c(C(C)=O)ccc(OCCCC(=O)O)c2CCC)ccc(C(C)=O)c1O	93	IC50 (Cavia porcellus [7]): 0.15 % conc; IC50 (Cavia porcellus [9]): 0.19 % conc; IC50 (Cavia porcellus [10]): 0.01 % conc
1000	0.9	0.01	> 1	CCCc1c(OCCCCCOc2c(C(C)=O)ccc(OCCCC(=O)O)c2CCC)ccc(C(C)=O)c1O	92	IC50 (Cavia porcellus [7]): 0.16 % conc; IC50 (Cavia porcellus [9]): 0.57 % conc; IC50 (Cavia porcellus [13]): 0.01 % conc
–	0.8	0.04	> 1	CCCc1c(OCCOCCOCCOCCOc2c(C(C)=O)ccc(OCC(=O)O)c2CCC)ccc(C(C)=O)c1O	90	IC50 (Cavia porcellus [16]): 0.18 % conc; IC50 (Cavia porcellus [17]): 1.3 % conc; IC50 (Cavia porcellus [18]): 300 nM; IC50 (Cavia porcellus [19]): 0.04 % conc
200	–	–	–	CCCc1c(OCCOCCOc2c(C(C)=O)ccc(OCC(=O)O)c2CCC)ccc(C(C)=O)c1O	86	IC50 (Cavia porcellus [20]): 0.02 % conc
–	0.8	0.04	> 1	CCCc1c(OCCOCCOCCOc2c(C(C)=O)ccc(OCC(=O)O)c2CCC)ccc(C(C)=O)c1O	85	IC50 (Cavia porcellus [24]): 0.04 % conc; IC50 (Cavia porcellus [7]): 0.36 % conc; IC50 (Cavia porcellus [18]): 1000 nM; IC50 (Cavia porcellus [9]): 0.19 % conc
1000	–	–	–	CCCc1c(OCCCOc2c(C(C)=O)ccc(OCCCCCC(=O)O)c2CCC)ccc(C(C)=O)c1O	91	IC50 (Cavia porcellus [26]): 0.02 % conc
200	–	–	–	CCCc1c(OCCCOc2c(C(C)=O)ccc(OCCCC(=O)O)c2CCC)ccc(C(C)=O)c1O	97	IC50 (Cavia porcellus [28]): 0.18 % conc
100	–	–	–	CCCc1c(OCCOCCOc2c(C(C)=O)ccc(OCCCC(=O)O)c2CCC)ccc(C(C)=O)c1O	91	IC50 (Cavia porcellus [29]): 0.22 % conc
200	–	–	–	CCCc1c(OCCOCCOc2c(C(C)=O)ccc(OCCCCCC(=O)O)c2CCC)ccc(C(C)=O)c1O	91	IC50 (Cavia porcellus [5]): 1 % conc
